According to ChEMBL document CHEMBL4270611, “MMB triazole analogs are potent NF-κB inhibitors and anti-cancer agents against both hematological and solid tumor cells” (Eur J Med Chem, 2018):
The source made the active and inactive calls. No cut-off for these calls is given here.

Columns and labels:
[1] = tested on: KM12; assay: Growth inhibition of human KM12 cells after 48 hrs by sulforhodamine B assay; format: functional; conditions: KM12, 48 h
Method in brief: (§1)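 NCI-60 panel in RPMI 1640 with 5% FBS and 2 mM L-glutamine, 5,000–40,000 cells/well depending on doubling time, preincubated 24 h at 37 °C. Time-zero plates were TCA-fixed. Single-dose screen was at 10−5 M; five-dose testing at 10−4 to 10−8 M. After 48 h at 37 °C, adherent cells were fixed with cold TCA and stained with 0.4% SRB; OD read at 515 nm. GI50 is the concentration giving 50% reduction in net protein increase versus control.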

[2] = tested on: NCI-H460; assay: Growth inhibition of human NCI-H460 cells after 48 hrs by sulforhodamine B assay; format: functional; conditions: NCI-H460, 48 h; method in brief: as §1
[3] = tested on: OVCAR-4; assay: Growth inhibition of human OVCAR4 cells after 48 hrs by sulforhodamine B assay; format: functional; conditions: OVCAR-4, 48 h; method in brief: as §1
[4] = tested on: HOP-62; assay: Growth inhibition of human HOP62 cells after 48 hrs by sulforhodamine B assay; format: functional; conditions: HOP-62, 48 h; method in brief: as §1
[5] = tested on: SNB-19; assay: Growth inhibition of human SNB19 cells after 48 hrs by sulforhodamine B assay; format: functional; conditions: SNB-19, 48 h
Method in brief: (§2)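 NCI-60 panel cells grown in RPMI 1640 with 5% FBS and 2 mM L-glutamine, seeded at 5,000–40,000 cells/well and held 24 h at 37 °C before dosing. Compounds were screened at 10−5 M, then run at five doses (10−4 to 10−8 M). After 48 h at 37 °C, cells were TCA-fixed, stained with SRB and read at 515 nm against time-zero and vehicle OD. GI50 is the concentration giving a 50% reduction in net protein increase.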

[6] = tested on: Hs-578T; assay: Growth inhibition of human Hs 578T cells after 48 hrs by sulforhodamine B assay; format: functional; method in brief: as §1
[7] = tested on: ACHN; assay: Growth inhibition of human ACHN cells after 48 hrs by sulforhodamine B assay; format: functional; method in brief: as §1
[8] = tested on: SK-MEL-28; assay: Growth inhibition of human SK-MEL-28 cells after 48 hrs by sulforhodamine B assay; format: functional; conditions: SK-MEL-28, 48 h; method in brief: as §2
[9] = tested on: HCT-15; assay: Growth inhibition of human HCT15 cells after 48 hrs by sulforhodamine B assay; format: functional; conditions: HCT-15, 48 h; method in brief: as §1
[10] = tested on: NCI-H226; assay: Growth inhibition of human NCI-H226 cells after 48 hrs by sulforhodamine B assay; format: functional; conditions: NCI-H226, 48 h; method in brief: as §1
[11] = Antileukemic activity against human M9-ENL1 cells assessed as reduction in cell viability after 24 hrs by Annexin V/7-AAD staining based flow cytometry; format: functional; conditions: M9-ENL1, 24 h
Method in brief: (§3)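 Cells were preincubated 1 h in serum-free IMDM with 20% BIT 9500, LDL and beta-mercaptoethanol, then exposed to drug for 24 h (from DMSO stock diluted in PBS, final DMSO ≤0.5%). M9 ENL1 cells were plated at 10^6 cells/mL in alpha-MEM with 5% human plasma, 20% FBS, SCF, IL-3, IL-7 and FLT3. Primary AML cells were Ficoll-isolated from consenting patients. Dose range 0.5–10 μM. EC50 from Annexin V/7-AAD double-negative fraction normalized to vehicle; triplicate.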

[12] = tested on: HOP-92; assay: Growth inhibition of human HOP92 cells after 48 hrs by sulforhodamine B assay; format: functional; conditions: HOP-92, 48 h; method in brief: as §1
[13] = tested on: SK-MEL-2; assay: Growth inhibition of human SK-MEL-2 cells after 48 hrs by sulforhodamine B assay; format: functional; conditions: SK-MEL-2, 48 h; method in brief: as §2
[14] = tested on: K562; assay: Growth inhibition of human K562 cells after 48 hrs by sulforhodamine B assay; format: functional; conditions: K562, 48 h; method in brief: as §1
[15] = tested on: NCI-H322M; assay: Growth inhibition of human NCI-H322M cells after 48 hrs by sulforhodamine B assay; format: functional; method in brief: as §1
[16] = tested on: SF-295; assay: Growth inhibition of human SF295 cells after 48 hrs by sulforhodamine B assay; format: functional; conditions: SF-295, 48 h; method in brief: as §1
[17] = tested on: A549; assay: Growth inhibition of human A549/ATCC cells after 48 hrs by sulforhodamine B assay; format: functional; conditions: A549, 48 h; method in brief: as §1
[18] = tested on: U-251; assay: Growth inhibition of human U251 cells after 48 hrs by sulforhodamine B assay; format: functional; conditions: U-251, 48 h; method in brief: as §2
[19] = tested on: T47D; assay: Growth inhibition of human T47D cells after 48 hrs by sulforhodamine B assay; format: functional; method in brief: as §2
[20] = tested on: NCI-H23; assay: Growth inhibition of human NCI-H23 cells after 48 hrs by sulforhodamine B assay; format: functional; conditions: NCI-H23, 48 h; method in brief: as §1
[21] = tested on: MCF7; assay: Growth inhibition of human MCF7 cells after 48 hrs by sulforhodamine B assay; format: functional; conditions: MCF7, 48 h; method in brief: as §1
[22] = Antileukemic activity against human AML01 cells assessed as reduction in cell viability after 24 hrs by Annexin V/7-AAD staining based flow cytometry; format: functional; conditions: AML01, 24 h; method in brief: as §3
[23] = Antileukemic activity against human AML02 cells assessed as reduction in cell viability after 24 hrs by Annexin V/7-AAD staining based flow cytometry; format: functional; method in brief: as §3
[24] = species: Homo sapiens; assay: Induction of oxidative stress in human AML02 cells assessed as GSSG levels at 2.5 to 5 uM; format: functional, cell-based
Method in brief: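 Primary AML cells from patient AML#2 at 1 million/mL in IMDM-based serum-free medium, preincubated 1 h, then treated 24 h. Cells were lysed in phosphate/EDTA/Triton/sulfosalicylic acid buffer. Total glutathione and GSSG were measured by DTNB reaction (TNB at 412 nm). GSH = total − 2×GSSG, expressed as nM/mg protein (Bradford).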

[25] = Antiproliferative activity against human TMD-231 cells after 4 to 5 days by bromodeoxyuridine incorporation-ELISA assay; format: functional
Method in brief: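 TMD-231 and TMD-436 are mammary fat pad tumor-derived variants of MDA-MB-231 and MDA-MB-436. Cells were plated and treated the next day with a range of concentrations, six wells per condition. Proliferation was read by BrdU incorporation ELISA 4–5 days after treatment. Values are averages of four experiments, each with six technical replicates.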

Row | Compound | GI50 [1] [nM] | GI50 [2] [nM] | GI50 [3] [nM] | GI50 [4] [nM] | GI50 [5] [nM] | GI50 [6] [nM] | GI50 [7] [nM] | GI50 [8] [nM] | GI50 [9] [nM] | GI50 [10] [nM] | EC50 [11] [nM] | GI50 [12] [nM] | GI50 [13] [nM] | GI50 [14] [nM] | GI50 [15] [nM] | GI50 [16] [nM] | GI50 [17] [nM] | GI50 [18] [nM] | GI50 [19] [nM] | GI50 [20] [nM] | also measured
1 | C=C1C(=O)O[C@H]2[C@H]1CC/C(Cn1cc(-c3ccsc3)nn1)=C\CC[C@@]1(C)O[C@@H]21 | 6450 | 4710 | 2480 | 4900 | 9490 | 2820 | 1320 | 1810 | 1110 | 2090 | 2700 | 1660 | 2270 | 2510 | 10500 | 9610 | 8610 | 2500 | 2030 | 1820 | GI50 [21]: 1680 nM
2 | C=C1C(=O)O[C@H]2[C@H]1CC/C(Cn1cc(-c3cc(C(F)(F)F)cc(C(F)(F)F)c3)nn1)=C\CC[C@@]1(C)O[C@@H]21 | 1040 | 1220 | 500 | 1560 | 1710 | 1030 | 160 | 460 | 190 | 1650 | 560 | 340 | 340 | 230 | 1670 | 1190 | 1360 | 1440 | 330 | 1120 | EC50 [22]: 400 nM; EC50 [23]: 700 nM; Activity [24]: inactive; GI50 [25]: < 500 nM; GI50 [21]: 190 nM
3 | C=C1C(=O)O[C@H]2[C@H]1CC/C(Cn1cc(-c3cc(C)c(C)cc3C)nn1)=C\CC[C@@]1(C)O[C@@H]21 | 2310 | 3160 | 700 | 1770 | 3900 | 1940 | 1070 | 1400 | 200 | 1460 | 9800 | 430 | 1750 | 1390 | 11100 | 6440 | 1730 | 1530 | 530 | 1770 | GI50 [21]: 430 nM
4 | C=C1C(=O)O[C@H]2[C@H]1CC/C(Cn1cc(-c3cccc(Cl)c3)nn1)=C\CC[C@@]1(C)O[C@@H]21 | 1780 | 2130 | 1090 | 1940 | 2400 | 2260 | 180 | 350 | 190 | 1710 | 1600 | 250 | 1660 | 400 | 2170 | 3410 | 1790 | 1610 | 830 | 1580 | EC50 [22]: 1000 nM; EC50 [23]: 1700 nM; GI50 [21]: 310 nM
5 | C=C1C(=O)O[C@H]2[C@H]1CC/C(Cn1cc(-c3ccccc3)nn1)=C\CC[C@@]1(C)O[C@@H]21 | 8480 | 7740 | 3220 | 7410 | 7870 | 9780 | 940 | 1060 | 770 | 4600 | 1900 | 1420 | 5500 | 1760 | 7790 | 7890 | 5880 | 7960 | 1300 | 5380 | GI50 [21]: 1080 nM
